Data: ChEMBL document CHEMBL3992536, “Discovery of a Novel Series of Orally Bioavailable and CNS Penetrant Glucagon-like Peptide-1 Receptor (GLP-1R) Noncompetitive Antagonists Based on a 1,3-Disubstituted-7-aryl-5,5-bis(trifluoromethyl)-5,8-dihydropyrimido[4,5-d]pyrimidine-2,4(1H,3H)-dione Core” (J Med Chem, 2017)
The source made the active and inactive calls. The calls are words filed in the database; no cut-off is given here.

Experiments:
[1] = biological target: T1, Glucagon-like peptide 1 receptor (Homo sapiens, UniProt P43220); assay: Antagonist activity at GLP-1R (unknown origin)
T1 sequence (P43220 whole entry, the tested form may be a part): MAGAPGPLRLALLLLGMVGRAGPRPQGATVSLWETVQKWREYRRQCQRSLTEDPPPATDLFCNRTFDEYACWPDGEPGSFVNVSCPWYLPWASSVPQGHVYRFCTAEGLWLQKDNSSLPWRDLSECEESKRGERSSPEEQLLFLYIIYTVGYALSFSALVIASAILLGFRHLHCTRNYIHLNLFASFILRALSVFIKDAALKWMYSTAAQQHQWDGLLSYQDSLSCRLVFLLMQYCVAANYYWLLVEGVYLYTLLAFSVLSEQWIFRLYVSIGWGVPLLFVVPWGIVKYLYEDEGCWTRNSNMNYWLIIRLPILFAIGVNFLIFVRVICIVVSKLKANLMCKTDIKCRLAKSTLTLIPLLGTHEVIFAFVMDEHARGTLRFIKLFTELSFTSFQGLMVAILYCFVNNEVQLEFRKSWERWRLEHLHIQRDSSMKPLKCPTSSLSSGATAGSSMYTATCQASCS

[2] = biological target: T1, Glucagon-like peptide 1 receptor; assay: Antagonist activity at human GLP-1R expressed in TREx293 cells co-expressing cAMP sensitive luciferase assessed as inhibition of GLP1 (7 to 36 residues) amide-induced cAMP accumulation after 90 mins by GloSensor cAMP assay relative to GLP-1; assay type: functional, cell-based
In short: (§1)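 TREx293 HEK cells expressing GLP-1R, GloSensor cAMP read-out. The minimum response is expressed as % of the GLP-1 response (GLP-1 min). n = 3, average ± SEM.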

[3] = biological target: T1, Glucagon-like peptide 1 receptor; assay: Antagonist activity at human GLP-1R expressed in TREx293 cells co-expressing cAMP sensitive luciferase assessed as inhibition of exendin-4-induced cAMP accumulation after 90 mins by GloSensor cAMP assay; assay type: functional, cell-based
In short: (§2)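 GloSensor cAMP luminescence read-out in TREx293 HEK cells expressing GLP-1R. IC50 and pIC50 come from the concentration–response curves. n = 3, reported as average ± SEM.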

[4] = Half life in Sprague-Dawley rat at 1 mg/kg, iv or 3 mg/kg via oral gavage by LC-MS/MS analysis; assay type: ADME, organism-based; details: in vivo
In short: (§3)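 Rat PK study with dosing at 1 mg/kg iv and 3 mg/kg po. The study reports plasma clearance (mL min⁻¹ kg⁻¹), t1/2 (min), Vss (L/kg) and oral bioavailability F (%).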

[5] = biological target: T2, Glucagon-like peptide 1 receptor (Mus musculus) (UniProt O35659); assay: Antagonist activity at GLP-1R in C57BL/6J mouse primary islets assessed as inhibition of exendin-4-induced increase in glucose-stimulated insulin secretion at 1 uM after 60 mins by radio-immunoassay
T2 sequence (whole entry): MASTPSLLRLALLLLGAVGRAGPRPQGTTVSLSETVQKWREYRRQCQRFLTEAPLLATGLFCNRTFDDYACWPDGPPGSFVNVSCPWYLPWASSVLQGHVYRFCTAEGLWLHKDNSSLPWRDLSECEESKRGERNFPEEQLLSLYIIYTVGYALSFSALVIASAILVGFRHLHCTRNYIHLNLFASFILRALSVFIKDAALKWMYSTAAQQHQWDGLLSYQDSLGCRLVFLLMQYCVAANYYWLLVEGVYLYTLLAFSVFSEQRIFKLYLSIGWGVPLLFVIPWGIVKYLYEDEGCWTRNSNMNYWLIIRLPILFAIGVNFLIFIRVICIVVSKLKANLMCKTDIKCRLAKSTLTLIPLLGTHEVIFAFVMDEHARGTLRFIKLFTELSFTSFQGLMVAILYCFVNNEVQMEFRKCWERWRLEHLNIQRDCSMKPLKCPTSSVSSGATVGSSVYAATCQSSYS

[6] = Drug uptake in Sprague-Dawley rat brain at 3 mg/kg via oral gavage after 1 hr by LC-MS/MS analysis; assay type: ADME, organism-based; details: read-out: Drug uptake
In short: (§4)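 Rat distribution study: single 3 mg/kg oral dose. Plasma (ng/mL) and brain concentrations are measured at 1 h, and brain/plasma Kp is calculated from them.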

Rattus norvegicus [7] = assay: Increase in blood glucose level in Sprague-Dawley rat at 10 mg/kg, po pretreated for 30 mins followed by glucose challenge measured up to 150 mins by oral glucose tolerance test; assay type: functional, organism-based
In short: (§5)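 OGTT in male Sprague-Dawley rats with surgically implanted carotid cannulae, randomized to compound (10 mg/kg po) or vehicle. Dosing is 30 min before a 2 g/kg glucose gavage at time 0. Carotid blood is sampled at intervals for whole blood glucose and insulin.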

Cytochrome P450 1A2 = biological target: T3, Cytochrome P450 1A2 (Homo sapiens, UniProt P05177); assay: Inhibition of CYP1A2 in human liver microsomes using phenacetin as substrate preincubated for 15 mins followed by NADPH addition measured after 8 mins by LC-MS/MS analysis; assay type: ADME
T3 sequence (P05177 whole entry): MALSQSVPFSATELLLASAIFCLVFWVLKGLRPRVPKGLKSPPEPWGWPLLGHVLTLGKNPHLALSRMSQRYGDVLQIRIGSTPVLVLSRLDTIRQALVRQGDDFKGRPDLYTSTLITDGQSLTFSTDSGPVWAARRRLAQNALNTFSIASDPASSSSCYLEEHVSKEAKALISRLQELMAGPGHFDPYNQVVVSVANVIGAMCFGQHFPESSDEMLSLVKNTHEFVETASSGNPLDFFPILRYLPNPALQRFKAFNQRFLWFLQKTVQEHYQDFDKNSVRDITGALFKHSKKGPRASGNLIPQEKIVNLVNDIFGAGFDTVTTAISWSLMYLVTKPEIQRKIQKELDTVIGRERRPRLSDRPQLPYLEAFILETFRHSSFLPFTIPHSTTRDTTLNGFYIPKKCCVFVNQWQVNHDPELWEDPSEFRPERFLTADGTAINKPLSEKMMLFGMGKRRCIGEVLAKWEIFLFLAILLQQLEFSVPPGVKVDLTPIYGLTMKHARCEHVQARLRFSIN

[8] = biological target: T1, Glucagon-like peptide 1 receptor; assay: Non-competitive antagonism/negative allosteric modulation of human GLP-1R expressed in TREx293 cells co-expressing cAMP sensitive luciferase assessed as inhibition of fixed concentration of GLP1 (7 to 36 residues) amide-induced cAMP accumulation by measuring decrease in GLP-1 maximum response at 0.3 to 10 uM after 90 mins by GloSensor cAMP assay; assay type: functional, cell-based
In short: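 A full GLP-1 (7−36) amide concentration–response curve is run in GLP-1R TREx293 HEK cells with GloSensor cAMP detection. It is repeated in the presence of increasing fixed concentrations of antagonist, and the decrease in the GLP-1 maximal response is followed. n = 3.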

Cytochrome P450 3A4 = Cytochrome P450 3A4 (Homo sapiens, UniProt P08684); assay: Inhibition of CYP3A4 in human liver microsomes using midazolam as substrate preincubated for 15 mins followed by NADPH addition measured after 8 mins by LC-MS/MS analysis; assay type: ADME
Sequence of Cytochrome P450 3A4 (P08684 whole entry): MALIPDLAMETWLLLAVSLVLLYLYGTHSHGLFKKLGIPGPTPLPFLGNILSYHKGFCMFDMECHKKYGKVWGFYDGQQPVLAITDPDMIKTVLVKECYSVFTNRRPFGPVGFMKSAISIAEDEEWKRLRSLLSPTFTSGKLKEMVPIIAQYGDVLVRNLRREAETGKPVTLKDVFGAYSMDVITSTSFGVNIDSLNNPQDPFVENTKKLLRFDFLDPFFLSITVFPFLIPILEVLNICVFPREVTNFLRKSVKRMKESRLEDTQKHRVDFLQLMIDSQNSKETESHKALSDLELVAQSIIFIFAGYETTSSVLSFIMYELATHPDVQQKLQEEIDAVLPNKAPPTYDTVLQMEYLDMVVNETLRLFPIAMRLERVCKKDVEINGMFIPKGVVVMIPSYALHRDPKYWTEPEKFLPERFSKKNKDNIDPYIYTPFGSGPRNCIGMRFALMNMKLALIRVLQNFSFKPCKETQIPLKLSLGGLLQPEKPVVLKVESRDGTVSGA

[9] = Oral bioavailability in Sprague-Dawley rat at 3 mg/kg via gavage by LC-MS/MS analysis; assay type: ADME, organism-based; details: in vivo; in short: as §3
[10] = biological target: T1, Glucagon-like peptide 1 receptor; assay: Antagonist activity at human GLP-1R expressed in TREx293 cells co-expressing cAMP sensitive luciferase assessed as inhibition of exendin-4-induced cAMP accumulation after 90 mins by GloSensor cAMP assay relative to GLP-1; assay type: functional, cell-based; in short: as §1
[11] = biological target: T1, Glucagon-like peptide 1 receptor; assay: Antagonist activity at human GLP-1R expressed in TREx293 cells co-expressing cAMP sensitive luciferase assessed as inhibition of GLP1 (7 to 36 residues) amide-induced cAMP accumulation after 90 mins by GloSensor cAMP assay; assay type: functional, cell-based; in short: as §2
[12] = Plasma clearance in Sprague-Dawley rat at 1 mg/kg, iv or 3 mg/kg via oral gavage by LC-MS/MS analysis; assay type: ADME, organism-based; in short: as §3
Cytochrome P450 2C9 = Cytochrome P450 2C9 (Homo sapiens, UniProt P11712); assay: Inhibition of CYP2C9 in human liver microsomes using diclofenac as substrate preincubated for 15 mins followed by NADPH addition measured after 8 mins by LC-MS/MS analysis; assay type: ADME
Sequence of Cytochrome P450 2C9 (P11712 whole entry): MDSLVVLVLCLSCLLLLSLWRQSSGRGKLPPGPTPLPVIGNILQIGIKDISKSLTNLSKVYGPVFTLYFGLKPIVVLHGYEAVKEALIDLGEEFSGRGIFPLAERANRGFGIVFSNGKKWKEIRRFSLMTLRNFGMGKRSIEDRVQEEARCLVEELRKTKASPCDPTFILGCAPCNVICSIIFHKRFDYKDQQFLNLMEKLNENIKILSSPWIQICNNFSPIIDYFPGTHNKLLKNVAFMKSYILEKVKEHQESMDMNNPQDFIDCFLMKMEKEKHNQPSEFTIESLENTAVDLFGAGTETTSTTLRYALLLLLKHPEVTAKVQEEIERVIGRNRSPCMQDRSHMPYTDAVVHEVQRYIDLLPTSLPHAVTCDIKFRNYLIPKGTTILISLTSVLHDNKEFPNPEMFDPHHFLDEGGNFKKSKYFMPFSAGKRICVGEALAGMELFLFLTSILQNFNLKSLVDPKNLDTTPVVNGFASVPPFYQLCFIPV

[13] = Volume of distribution at steady state in Sprague-Dawley rat at 1 mg/kg, iv or 3 mg/kg via oral gavage by LC-MS/MS analysis; assay type: ADME, organism-based; details: in vivo, read-out: Vdss; in short: as §3
[14] = Drug uptake in Sprague-Dawley rat plasma at 3 mg/kg via oral gavage after 1 hr by LC-MS/MS analysis; assay type: ADME, organism-based; in short: as §4
Cytochrome P450 2D6 = Cytochrome P450 2D6 (Homo sapiens, UniProt P10635); assay: Inhibition of CYP2D6 in human liver microsomes using dextromethorphan as substrate preincubated for 15 mins followed by NADPH addition measured after 8 mins by LC-MS/MS analysis; assay type: ADME
Sequence of Cytochrome P450 2D6 (P10635 whole entry): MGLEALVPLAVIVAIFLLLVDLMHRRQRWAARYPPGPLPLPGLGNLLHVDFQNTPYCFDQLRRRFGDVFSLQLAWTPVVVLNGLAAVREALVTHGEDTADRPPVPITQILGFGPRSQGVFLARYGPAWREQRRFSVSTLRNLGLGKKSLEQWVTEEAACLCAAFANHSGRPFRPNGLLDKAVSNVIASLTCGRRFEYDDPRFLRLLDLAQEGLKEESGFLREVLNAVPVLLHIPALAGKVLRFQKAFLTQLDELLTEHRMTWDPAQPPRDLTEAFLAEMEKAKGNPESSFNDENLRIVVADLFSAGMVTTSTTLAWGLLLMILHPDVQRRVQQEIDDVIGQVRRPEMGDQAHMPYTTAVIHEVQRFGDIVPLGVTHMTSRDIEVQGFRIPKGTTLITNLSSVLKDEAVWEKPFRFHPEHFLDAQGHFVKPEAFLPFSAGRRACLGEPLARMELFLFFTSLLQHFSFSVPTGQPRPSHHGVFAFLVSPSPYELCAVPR

Glucagon receptor = Glucagon receptor (Homo sapiens, UniProt P47871); assay: Antagonist activity at glucagon receptor (unknown origin)
Sequence of Glucagon receptor (P47871 whole entry): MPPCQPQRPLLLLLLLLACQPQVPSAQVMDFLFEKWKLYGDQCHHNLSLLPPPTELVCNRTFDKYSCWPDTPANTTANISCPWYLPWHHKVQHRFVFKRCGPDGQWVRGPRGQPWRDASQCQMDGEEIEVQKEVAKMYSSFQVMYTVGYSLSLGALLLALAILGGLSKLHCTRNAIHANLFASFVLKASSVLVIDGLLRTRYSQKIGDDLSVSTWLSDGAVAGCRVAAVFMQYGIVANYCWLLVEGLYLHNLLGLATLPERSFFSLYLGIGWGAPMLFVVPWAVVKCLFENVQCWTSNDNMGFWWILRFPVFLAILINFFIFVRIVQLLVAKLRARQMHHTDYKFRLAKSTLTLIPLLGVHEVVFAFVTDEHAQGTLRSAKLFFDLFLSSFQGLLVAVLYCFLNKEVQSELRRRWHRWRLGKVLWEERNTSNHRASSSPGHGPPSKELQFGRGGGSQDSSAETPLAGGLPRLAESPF

Rattus norvegicus [15] = assay: Decrease in blood insulin level in Sprague-Dawley rat at 10 mg/kg, po pretreated for 30 mins followed by glucose challenge measured up to 150 mins by oral glucose tolerance test; assay type: functional, organism-based; in short: as §5
[16] = Ratio of drug level in Sprague-Dawley rat brain to plasma at 3 mg/kg via oral gavage after 1 hr by LC-MS/MS analysis; assay type: ADME, organism-based; in short: as §4
[17] = Fraction unbound in rat plasma at 5 uM after 4 hrs by LC-MS/MS based equilibrium dialysis method; assay type: ADME, cell-free
[18] = Fraction unbound in human plasma at 5 uM after 4 hrs by LC-MS/MS based equilibrium dialysis method; assay type: ADME, cell-free

SMILES | Emin [2] | IC50 [3] | half-life [4] | inhibition [5] | concentration at 1 h [6] | IC50 (Cytochrome P450 1A2) | inhibition [8] | IC50 (Cytochrome P450 3A4) | bioavailability [9] | Emin [10] | IC50 [11] | clearance [12] | IC50 (Cytochrome P450 2C9) | Vd [13] | concentration at 1 h [14] | IC50 (Cytochrome P450 2D6) | IC50 (Glucagon receptor) | Kp at 1 h [16] | fraction unbound at 4 h, 5 µM [17] | fraction unbound at 4 h, 5 µM [18] | also measured
COc1ccc2c(c1)N(c1ccccc1F)C(=O)[C@@]2(CCC(=O)O)NC(=O)c1cc2ccccc2cn1 |  |  |  |  |  |  |  |  |  |  |  |  |  |  |  |  |  |  |  |  | IC50 [1]: 21 µM
Cn1c2c(c(=O)n(C)c1=O)C(C(F)(F)F)(C(F)(F)F)NC(c1ccc(Cl)cc1)=N2 | 20.9% | 0.69 µM | 9.78 h | Active | 65.1 ng/g | 4.01 µM | Dose-dependent effect | > 30 µM | 50% | 19.7% | 0.65 µM | 4.79 mL/min/kg | 0.41 µM | 3.57 L/kg | 45 ng/mL | > 30 µM | > 30 µM | 1.45 | 0.011 | 0.007 | Activity (Rattus norvegicus [7]): Active; Activity (Rattus norvegicus [15]): Active
COc1cccc(C2=NC(C(F)(F)F)(C(F)(F)F)c3c(n(-c4ccc(Cl)cc4)c(=O)[nH]c3=O)N2)c1 | 16.8% | 5.8 µM | 2.42 h |  | 37.1 ng/g | > 30 µM |  | 16.4 µM | 100% | 23.9% | 5.9 µM | 36.4 mL/min/kg | 3.78 µM | 0.69 L/kg | 1140 ng/mL | 8.13 µM | > 30 µM | 0.03 | 0.002 | 0.003 | 
Cn1c2c(c(=O)n(C)c1=O)C(C(F)(F)F)(C(F)(F)F)N=C(c1cccc([N+](=O)[O-])c1)N2 | 16.4% | 0.69 µM | 0.7 h | Active | 2.4 ng/g | 25 µM | Dose-dependent effect | > 30 µM |  | 15.5% | 0.61 µM | 3.64 mL/min/kg | 0.47 µM | 0.22 L/kg | 76.7 ng/mL | 21.2 µM | > 30 µM | 0.02 | 0.005 | 0.005 | 
COc1cccc(C2=NC(C(F)(F)F)(C(F)(F)F)c3c(n(CC(C)C)c(=O)[nH]c3=O)N2)c1 | 22.7% | 7.2 µM |  |  |  |  |  |  |  | 26.4% | 7.2 µM |  |  |  |  |  |  |  |  |  | 
O=c1[nH]c(=O)n(Cc2ccccc2)c2c1C(C(F)(F)F)(C(F)(F)F)N=C(c1cccs1)N2 | 36.2% | 1.5 µM |  |  |  |  |  |  |  | 32% | 1.3 µM |  |  |  |  |  |  |  |  |  | 
